From ChEMBL document CHEMBL3525996, “Deuterium isotope effects on drug pharmacokinetics. I. System-dependent effects of specific deuteration with aldehyde oxidase cleared drugs” (Drug Metab Dispos, 2012)

What was measured:
aldehyde oxidase = assay: Activity of guinea pig cytosolic aldehyde oxidase; settings: cytosol (aldehyde oxidase)
[1] = AUC in Hartley guinea pig at 5 mg/kg, iv; assay type: ADME, organism-based, Cavia porcellus; set-up: dose 5 mg/kg, route intravenous; settings: plasma
In short: (§1)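 A 1:1 deuterio/proto mixture, ~10 mg/kg total (5 mg/kg per isotopic form), was given orally in water or as an IV bolus via the jugular vein in saline. Animals were male Hartley guinea pigs (325–350 g) or male Sprague-Dawley rats (250–300 g). Carotid blood was sampled from 10 min to 6 h, and plasma was analysed by LC-MS/MS MRM. AUC and t1/2 were calculated between the first and last measured points.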

[2] = AUC in Sprague-Dawley rat at 5 mg/kg, iv; assay type: ADME, organism-based; set-up: dose 5 mg/kg, route intravenous; settings: plasma; in short: as §1
[3] = AUC in Hartley guinea pig at 5 mg/kg, po; assay type: ADME, organism-based, Cavia porcellus; set-up: dose 5 mg/kg, route oral; settings: plasma; in short: as §1
[4] = Cmax in Hartley guinea pig at 5 mg/kg, po; assay type: ADME, organism-based, Cavia porcellus; set-up: dose 5 mg/kg, route oral; settings: in vivo; in short: as §1
[5] = AUC in Sprague-Dawley rat at 5 mg/kg, po; assay type: ADME, organism-based; set-up: dose 5 mg/kg, route oral; settings: plasma; in short: as §1
[6] = Cmax in Sprague-Dawley rat at 5 mg/kg, po; assay type: ADME, organism-based; set-up: dose 5 mg/kg, route oral; settings: in vivo; in short: as §1
[7] = AUC in Hartley guinea pig at 1 mg/kg, iv; assay type: ADME, organism-based, Cavia porcellus; set-up: dose 1 mg/kg, route intravenous; settings: plasma
In short: (§2)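 Male Hartley guinea pigs (325–350 g) or male Sprague-Dawley rats (250–300 g) received a 1:1 deuterio/proto mixture. Oral dose was ~5 mg/kg total (2.5 mg/kg per isotopomer) in water; IV bolus via the jugular vein was ~2 mg/kg total (1 mg/kg per isotopomer) in saline. Carotid blood was drawn between 10 min and 6 h, and plasma was assayed by LC-MS/MS. AUC and t1/2 cover only the first to last measured time points.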

[8] = Half life in Hartley guinea pig at 1 mg/kg, iv; assay type: ADME, organism-based, Cavia porcellus; set-up: dose 1 mg/kg, route intravenous; settings: in vivo; in short: as §2
[9] = AUC in Sprague-Dawley rat at 1 mg/kg, iv; assay type: ADME, organism-based; set-up: dose 1 mg/kg, route intravenous; settings: plasma; in short: as §2
[10] = Half life in Sprague-Dawley rat at 1 mg/kg, iv; assay type: ADME, organism-based; set-up: dose 1 mg/kg, route intravenous; settings: in vivo; in short: as §2
[11] = AUC in Hartley guinea pig at 2.5 mg/kg, po; assay type: ADME, organism-based, Cavia porcellus; set-up: dose 2.5 mg/kg, route oral; settings: plasma; in short: as §2
[12] = Cmax in Hartley guinea pig at 2.5 mg/kg, po; assay type: ADME, organism-based, Cavia porcellus; set-up: dose 2.5 mg/kg, route oral; settings: in vivo; in short: as §2
[13] = Half life in Hartley guinea pig at 2.5 mg/kg, po; assay type: ADME, organism-based, Cavia porcellus; set-up: dose 2.5 mg/kg, route oral; settings: in vivo; in short: as §2
[14] = AUC in Sprague-Dawley rat at 2.5 mg/kg, po; assay type: ADME, organism-based; set-up: dose 2.5 mg/kg, route oral; settings: plasma; in short: as §2
[15] = Cmax in Sprague-Dawley rat at 2.5 mg/kg, po; assay type: ADME, organism-based; set-up: dose 2.5 mg/kg, route oral; settings: in vivo; in short: as §2
[16] = Half life in Sprague-Dawley rat at 2.5 mg/kg, po; assay type: ADME, organism-based; set-up: dose 2.5 mg/kg, route oral; settings: in vivo; in short: as §2

| SMILES | AUC [1] [ng·h/mL] | AUC [2] [ng·h/mL] | AUC [3] [ng·h/mL] | Cmax [4] [ng/mL] | AUC [5] [ng·h/mL] | Cmax [6] [ng/mL] | AUC [7] [ng·h/mL] | half-life [8] [min] | AUC [9] [ng·h/mL] | half-life [10] [min] | AUC [11] [ng·h/mL] | Cmax [12] [ng/mL] | half-life [13] [min] | AUC [14] [ng·h/mL] | Cmax [15] [ng/mL] | half-life [16] [min] | Km (aldehyde oxidase) [µM] |
| --- | --- | --- | --- | --- | --- | --- | --- | --- | --- | --- | --- | --- | --- | --- | --- | --- | --- |
| [2H]c1ccc2ccccc2n1 | – | – | – | – | – | – | – | – | – | – | – | – | – | – | – | – | 193 |
| [2H]c1nnc(N2CCC(OC(=O)NCC)CC2)c2cc(OC)c(OC)cc12 | 206 | 1270 | 96 | 161 | 3720 | 1770 | – | – | – | – | – | – | – | – | – | – | – |
| c1ccc2ncccc2c1 [QUINOLINE] | – | – | – | – | – | – | – | – | – | – | – | – | – | – | – | – | 212 |

Continued, in another order:

| AUC [1] [ng·h/mL] | AUC [2] [ng·h/mL] | AUC [3] [ng·h/mL] | Cmax [4] [ng/mL] | AUC [5] [ng·h/mL] | Cmax [6] [ng/mL] | AUC [7] [ng·h/mL] | half-life [8] [min] | AUC [9] [ng·h/mL] | half-life [10] [min] | AUC [11] [ng·h/mL] | Cmax [12] [ng/mL] | half-life [13] [min] | AUC [14] [ng·h/mL] | Cmax [15] [ng/mL] | half-life [16] [min] | SMILES | Km (aldehyde oxidase) [µM] |
| --- | --- | --- | --- | --- | --- | --- | --- | --- | --- | --- | --- | --- | --- | --- | --- | --- | --- |
| – | – | – | – | – | – | 40.7 | 30 | 77.4 | 30 | 25.7 | 23.3 | 30 | 12.7 | 18.4 | 18 | [2H]c1ccc2c(-n3ncc(C(=O)NC(=N)N)c3C3CC3)cccc2n1 | – |
| 35.6 | 509 | 4.25 | 9.8 | 1630 | 1150 | – | – | – | – | – | – | – | – | – | – | CCNC(=O)OC1CCN(c2nncc3cc(OC)c(OC)cc23)CC1 [CARBAZERAN] | – |
| – | – | – | – | – | – | 23.2 | 30 | 74.4 | 24 | 22.2 | 26.5 | 30 | 19.7 | 24.7 | 18 | N=C(N)NC(=O)c1cnn(-c2cccc3ncccc23)c1C1CC1 [ZONIPORIDE] | – |
